# In ChEMBL document CHEMBL1140930 (J Med Chem, 2009):
# Legend:
# [1] = Antiproliferative activity against human KB/HeLa cells by XTT assay; format: functional, cell-based
# Outline: (§1)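 XTT metabolic read-out. Cells seeded at 1 × 10³–8 × 10⁴ cells/well for logarithmic growth and exposed to graded concentrations for 48 h. At least two replicates. IC50 from nonlinear regression of dose-response curves. LT12/MDR: rat LT12 with ectopic human MDR-1. L1210/VCR: MDR-1 expressing, MRP-1 negative.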
# [2] = system: SF-268; assay: Antiproliferative activity against human SF268 cells by XTT assay; format: functional, cell-based; outline: as §1
# [3] = system: NCI-H460; assay: Antiproliferative activity against human NCI-H460 cells by XTT assay; format: functional, cell-based; outline: as §1
# [4] = system: RKO; assay: Antiproliferative activity against human RKO cells by XTT assay; format: functional, cell-based
# Outline: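 RKO colon cells with ecdysone-inducible p27Kip1. Day 1: plated with or without 3 µM ponasterone A for 24 h, giving G1 arrest when induced (2 × 10⁴ cells/well induced; 6 × 10³ not induced). Day 2: compound added (DMSO control) for 48 h at 37 °C, then standard XTT. At least duplicate. IC50 by nonlinear regression.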
# [5] = system: RKO; assay: Antiproliferative activity against human RKO cells containing ecdysone-inducible expression vector of p27kipl by XTT assay; format: functional, cell-based
# Outline: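 RKO cells carried an ecdysone-inducible p27Kip1 vector and were tested with and without induction. On day 1 they were plated with or without 3 µM ponasterone A, which gives G1 arrest, at 2 × 10⁴ cells/well induced or 6 × 10³ not induced, then held 24 h at 37 °C. Compound was then added for 48 h at 37 °C, followed by a standard XTT assay. IC50 came from nonlinear regression, n ≥ 2.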
# [6] = Antiproliferative activity against rat LT12 cells after 48 hrs by XTT assay; format: functional, cell-based; conditions: LT12, 48 h
# Outline: (§2)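 XTT metabolic-activity read-out of proliferation. Cells were seeded at 1 × 10³-8 × 10⁴ cells/well for logarithmic growth and exposed to a range of compound concentrations for 48 h. IC50 came from nonlinear regression of dose-response curves, with at least two replicates. The P388/Adr subline was doxorubicin-selected with elevated MDR-1.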
# [7] = Antiproliferative activity against rat LT12 cells ectopic expression of human MDR1 after 48 hrs by XTT assay; format: functional, cell-based; conditions: LT12, 48 h; outline: as §1
# [8] = system: L1210; assay: Antiproliferative activity against mouse L1210 cells after 48 hrs by XTT assay; format: functional, cell-based; conditions: L1210, 48 h; outline: as §2
# [9] = system: L1210; assay: Antiproliferative activity against vincristine-resistance MRP1 negative mouse L1210 cells expressing human MDR1 after 48 hrs by XTT assay; format: functional, cell-based; conditions: L1210, 48 h; outline: as §1
# [10] = system: P388; assay: Antiproliferative activity against mouse P388 cells after 48 hrs by XTT assay; format: functional, cell-based; conditions: P388, 48 h; outline: as §2
# [11] = system: P388; assay: Antiproliferative activity against doxorubicin-resistant mouse P388 cells expressing MDR1 protein after 48 hrs by XTT assay; format: functional, cell-based; conditions: P388, 48 h; outline: as §2
# [12] = system: K562; assay: Antiproliferative activity against human K562 cells after 48 hrs; format: functional, cell-based; conditions: K562, 48 h
# Outline: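 K562 cells (RPMI 1640, 10% FBS, 37 °C, 5% CO2) plated at 2 × 10⁵ cells/mL. Compounds dissolved in DMSO/methanol 1:1, vehicle 0.5%. Cells counted in a Neubauer chamber after 48 h and expressed as % of untreated control. Triplicate wells, three experiments. IC50 from nonlinear regression.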
# [13] = biological target: T1, Tubulin (Sus scrofa, UniProt P02554+P02550); assay: Inhibition of pig brain tubulin polymerization after 30 mins by turbidimetric assay
# Outline: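 Microtubule protein from porcine brain (80–90% tubulin, 10–20% MAPs), purified by two disassembly/reassembly cycles. Assay buffer: 20 mM PIPES pH 6.8, 80 mM NaCl, 0.5 mM MgCl2, 1 mM EGTA, 1 mM DTT. Protein at 1.2 mg/mL with 0.6 mM GTP final, 1% DMSO final, 37 °C.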
# [14] = Cell cycle arrest in human KB/HeLa cells assessed as G2/M phase accumulation after 24 hrs by FACS analysis; format: functional, cell-based
# Outline: (§3)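 Subconfluent KB/HeLa cells exposed to a range of compound concentrations for 24 h at 37 °C, then detached and fixed in 70% ethanol. DNA stained with propidium iodide after RNase digestion and measured by flow cytometry. Cell-cycle phase fractions taken from cell cycle analysis software. At least two replicates.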
# [15] = Cell cycle arrest in human KB/HeLa cells assessed as S phase accumulation at 0.1 nM after 24 hrs by FACS analysis; format: functional, cell-based; outline: as §3
# [16] = Cell cycle arrest in human KB/HeLa cells assessed as G2/M phase accumulation at 0.1 nM after 24 hrs by FACS analysis; format: functional, cell-based; outline: as §3
# [17] = Cell cycle arrest in human KB/HeLa cells assessed as G1 phase accumulation at 0.1 nM after 24 hrs by FACS analysis; format: functional, cell-based; outline: as §3
# [18] = Cell cycle arrest in human KB/HeLa cells assessed as S phase accumulation at 0.3 nM after 24 hrs by FACS analysis; format: functional, cell-based; outline: as §3
# [19] = Cell cycle arrest in human KB/HeLa cells assessed as G2/M phase accumulation at 0.3 nM after 24 hrs by FACS analysis; format: functional, cell-based; outline: as §3
# [20] = Cell cycle arrest in human KB/HeLa cells assessed as G1 phase accumulation at 0.3 nM after 24 hrs by FACS analysis; format: functional, cell-based; outline: as §3
# [21] = Cell cycle arrest in human KB/HeLa cells assessed as S phase accumulation at 1 nM after 24 hrs by FACS analysis; format: functional, cell-based; outline: as §3
# [22] = Cell cycle arrest in human KB/HeLa cells assessed as G2/M phase accumulation at 1 nM after 24 hrs by FACS analysis; format: functional, cell-based; outline: as §3
# [23] = Cell cycle arrest in human KB/HeLa cells assessed as G1 phase accumulation at 1 nM after 24 hrs by FACS analysis; format: functional, cell-based; outline: as §3
# [24] = Cell cycle arrest in human KB/HeLa cells assessed as S phase accumulation at 3.16 nM after 24 hrs by FACS analysis; format: functional, cell-based; outline: as §3
# [25] = Cell cycle arrest in human KB/HeLa cells assessed as G2/M phase accumulation at 3.16 nM after 24 hrs by FACS analysis; format: functional, cell-based; outline: as §3
# [26] = Cell cycle arrest in human KB/HeLa cells assessed as G1 phase accumulation at 3.16 nM after 24 hrs by FACS analysis; format: functional, cell-based; outline: as §3
# [27] = Cell cycle arrest in human KB/HeLa cells assessed as S phase accumulation at 10 nM after 24 hrs by FACS analysis; format: functional, cell-based; outline: as §3
# [28] = Cell cycle arrest in human KB/HeLa cells assessed as G2/M phase accumulation at 10 nM after 24 hrs by FACS analysis; format: functional, cell-based; outline: as §3
# [29] = Cell cycle arrest in human KB/HeLa cells assessed as G1 phase accumulation at 10 nM after 24 hrs by FACS analysis; format: functional, cell-based; outline: as §3
# [30] = Cell cycle arrest in human KB/HeLa cells assessed as S phase accumulation at 31.6 nM after 24 hrs by FACS analysis; format: functional, cell-based; outline: as §3
# [31] = Cell cycle arrest in human KB/HeLa cells assessed as G2/M phase accumulation at 31.6 nM after 24 hrs by FACS analysis; format: functional, cell-based; outline: as §3
# [32] = Cell cycle arrest in human KB/HeLa cells assessed as G1 phase accumulation at 31.6 nM after 24 hrs by FACS analysis; format: functional, cell-based; outline: as §3
# [33] = Cell cycle arrest in human KB/HeLa cells assessed as S phase accumulation at 100 nM after 24 hrs by FACS analysis; format: functional, cell-based; outline: as §3
# [34] = Cell cycle arrest in human KB/HeLa cells assessed as G2/M phase accumulation at 100 nM after 24 hrs by FACS analysis; format: functional, cell-based; outline: as §3
# [35] = Cell cycle arrest in human KB/HeLa cells assessed as G1 phase accumulation at 100 nM after 24 hrs by FACS analysis; format: functional, cell-based; outline: as §3
# [36] = Cell cycle arrest in human KB/HeLa cells assessed as S phase accumulation at 316 nM after 24 hrs by FACS analysis; format: functional, cell-based; outline: as §3
# [37] = Cell cycle arrest in human KB/HeLa cells assessed as G2/M phase accumulation at 316 nM after 24 hrs by FACS analysis; format: functional, cell-based; outline: as §3
# [38] = Cell cycle arrest in human KB/HeLa cells assessed as G1 phase accumulation at 316 nM after 24 hrs by FACS analysis; format: functional, cell-based; outline: as §3
# [39] = system: SK-OV-3; assay: Antiproliferative activity against human SKOV3 cells by XTT assay; format: functional, cell-based; outline: as §2
# [40] = Cell cycle arrest in human KB/HeLa cells assessed as S phase accumulation at 1000 nM after 24 hrs by FACS analysis; format: functional, cell-based; outline: as §3
# [41] = Cell cycle arrest in human KB/HeLa cells assessed as G2/M phase accumulation at 1000 nM after 24 hrs by FACS analysis; format: functional, cell-based; outline: as §3
# [42] = Cell cycle arrest in human KB/HeLa cells assessed as G1 phase accumulation at 1000 nM after 24 hrs by FACS analysis; format: functional, cell-based; outline: as §3
# [43] = biological target: T1, Tubulin; assay: Displacement of [3H]Colchicine from pig biotinylated tubulin after 2 hrs by SPA; format: protein assay
# [44] = biological target: T1, Tubulin; assay: Displacement of [3H]paclitaxel from pig biotinylated tubulin after 2 hrs by SPA; format: protein assay
structure (smiles),measurement,setting,value
COc1ccc(C(=O)C=C2c3ccccc3C(=O)c3ccccc32)cc1OC,IC50,[1],1080 nM
same,IC50,[2],2700 nM
same,IC50,[3],1400 nM
same,IC50,[4],510 nM
same,IC50,[5],> 9000 nM
same,IC50,[6],370 nM
same,IC50,[7],440 nM
same,IC50,[8],970 nM
same,IC50,[9],970 nM
same,IC50,[10],900 nM
same,IC50,[11],1100 nM
same,IC50,[12],1300 nM
same,IC50,[13],6000 nM
CC[C@]1(O)C[C@H]2CN(CCc3c([nH]c4ccccc34)[C@@](C(=O)OC)(c3cc4c(cc3OC)N(C=O)[C@H]3[C@@](O)(C(=O)OC)[C@H](OC(C)=O)[C@]5(CC)C=CCN6CC[C@]43[C@@H]65)C2)C1 [VINCRISTINE],EC50,[14],2.4 nM
same,Activity,[15],27.7%
same,Activity,[16],11.1%
same,Activity,[17],61.2%
same,Activity,[18],24%
same,Activity,[19],11.7%
same,Activity,[20],64.5%
same,Activity,[21],28.3%
same,Activity,[22],17.2%
same,Activity,[23],53.7%
same,Activity,[24],26%
same,Activity,[25],65.8%
same,Activity,[26],6.5%
same,Activity,[27],6.5%
same,Activity,[28],13.1%
same,Activity,[29],86.7%
same,Activity,[30],0.5%
same,Activity,[31],7.2%
same,Activity,[32],92.6%
same,Activity,[33],1%
same,Activity,[34],4.8%
same,Activity,[35],95.1%
same,Activity,[36],0.2%
same,Activity,[37],5.9%
same,Activity,[38],93.8%
COc1ccc(C(=O)C=C2c3ccccc3C(=O)c3ccccc32)cc1,IC50,[1],60 nM
same,IC50,[39],60 nM
same,IC50,[2],60 nM
same,IC50,[3],70 nM
same,IC50,[4],80 nM
same,IC50,[5],> 9000 nM
same,IC50,[6],50 nM
same,IC50,[7],50 nM
same,IC50,[8],50 nM
same,IC50,[9],50 nM
same,IC50,[10],40 nM
same,IC50,[11],50 nM
same,EC50,[14],90 nM
same,Activity,[15],26.1%
same,Activity,[16],13.2%
same,Activity,[17],60.7%
same,Activity,[18],27.1%
same,Activity,[19],10.8%
same,Activity,[20],62.1%
same,Activity,[21],26.1%
same,Activity,[22],11.6%
same,Activity,[23],62.3%
same,Activity,[24],26.2%
same,Activity,[25],11.8%
same,Activity,[26],62%
same,Activity,[27],26%
same,Activity,[28],11.3%
same,Activity,[29],62.7%
same,Activity,[30],34.1%
same,Activity,[31],8.4%
same,Activity,[32],57.5%
same,Activity,[33],16.7%
same,Activity,[34],74.9%
same,Activity,[35],8.4%
same,Activity,[36],6.2%
same,Activity,[37],92.8%
same,Activity,[38],1%
same,Activity,[40],9.2%
same,Activity,[41],88.5%
same,Activity,[42],2.3%
same,IC50,[43],400 nM
same,IC50,[44],> 100000 nM
same,IC50,[12],70 nM
same,IC50,[13],520 nM
